Experimental data: ChEMBL document CHEMBL1126707, “Tetrapeptide tachykinin antagonists: synthesis and modulation of the physicochemical and pharmacological properties of a new series of partially cyclic analogs” (J Med Chem, 1993)
In brackets after ≈: the same amount, converted by molar mass.

What was measured:
[1] = Solubility was evaluated; type: physicochemical
Substance-K receptor [2] = biological target: T1, Substance-K receptor (Oryctolagus cuniculus, UniProt P79218); experiment: Tested for antagonist activity against NK-2 receptor in rabbit pulmonary artery by using Neurokinin A as agonist; type: functional; conditions: read-out: pA2 (converted)
T1 sequence (P79218 whole entry): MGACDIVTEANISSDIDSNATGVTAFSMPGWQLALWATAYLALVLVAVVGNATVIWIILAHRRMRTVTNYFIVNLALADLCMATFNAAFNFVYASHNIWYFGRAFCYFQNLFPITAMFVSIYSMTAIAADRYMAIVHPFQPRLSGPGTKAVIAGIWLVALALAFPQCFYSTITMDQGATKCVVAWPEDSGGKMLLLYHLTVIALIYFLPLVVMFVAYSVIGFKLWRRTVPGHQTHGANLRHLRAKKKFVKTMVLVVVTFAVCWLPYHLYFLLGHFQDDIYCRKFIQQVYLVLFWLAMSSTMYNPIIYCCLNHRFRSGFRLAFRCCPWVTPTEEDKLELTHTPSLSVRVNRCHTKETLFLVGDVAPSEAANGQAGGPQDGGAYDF
Procedure, shortened: (§1)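 Isolated-organ contractile bioassays: SP on rabbit vena cava (NK-1), neurokinin A on rabbit pulmonary artery (NK-2), neurokinin B on rat portal vein (NK-3); antagonist apparent affinity expressed as pA2 by Schild plot.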

Neuromedin-K receptor = biological target: T2, Neuromedin-K receptor (Rattus norvegicus, UniProt P16177); experiment: Tested for antagonist activity against NK-3 receptor in rat portal vein by using Neurokinin B as agonist; type: functional; conditions: read-out: pA2 (converted); procedure, shortened: as §1
T2 sequence (P16177 whole entry): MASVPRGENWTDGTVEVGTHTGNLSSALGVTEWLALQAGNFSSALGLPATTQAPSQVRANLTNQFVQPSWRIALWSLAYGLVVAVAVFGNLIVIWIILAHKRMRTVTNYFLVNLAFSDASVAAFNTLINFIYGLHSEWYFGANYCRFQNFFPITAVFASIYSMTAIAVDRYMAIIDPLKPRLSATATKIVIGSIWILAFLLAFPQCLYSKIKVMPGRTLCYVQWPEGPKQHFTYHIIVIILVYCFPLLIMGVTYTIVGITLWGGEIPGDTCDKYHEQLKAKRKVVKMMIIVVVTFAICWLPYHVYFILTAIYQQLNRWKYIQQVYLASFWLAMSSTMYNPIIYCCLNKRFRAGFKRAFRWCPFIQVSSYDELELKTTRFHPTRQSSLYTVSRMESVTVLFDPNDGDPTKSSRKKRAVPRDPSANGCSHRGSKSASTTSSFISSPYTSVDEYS

[3] = biological target: Substance-P receptor (Oryctolagus cuniculus); experiment: Tested for antagonist activity against NK1 receptor in rabbit vena cava by using substance P (SP) as agonist; conditions: read-out: pA2 (converted)
Substance-K receptor [4] = biological target: T3, Substance-K receptor (Homo sapiens, UniProt P21452); experiment: Tested for binding affinity against human NK-2 receptor transfected on CHO cells using [125I]-His] NKA as radioligand; type: cell-based
T3 sequence (P21452 whole entry): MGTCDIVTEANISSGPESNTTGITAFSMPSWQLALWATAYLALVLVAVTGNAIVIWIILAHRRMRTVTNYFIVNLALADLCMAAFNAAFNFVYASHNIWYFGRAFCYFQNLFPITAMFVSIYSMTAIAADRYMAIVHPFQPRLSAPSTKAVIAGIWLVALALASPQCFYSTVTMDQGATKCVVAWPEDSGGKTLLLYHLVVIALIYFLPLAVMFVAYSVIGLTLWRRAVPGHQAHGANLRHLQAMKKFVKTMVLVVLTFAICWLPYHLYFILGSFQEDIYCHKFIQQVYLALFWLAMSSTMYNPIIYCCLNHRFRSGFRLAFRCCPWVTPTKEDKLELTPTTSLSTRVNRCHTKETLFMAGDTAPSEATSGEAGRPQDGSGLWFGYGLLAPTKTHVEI

Substance-K receptor [5] = biological target: T4, Substance-K receptor (Rattus norvegicus, UniProt P16610); experiment: Tested for binding affinity against rat NK-2 receptor transfected on CHO cells using [125I]-His] NKA as radioligand; type: cell-based
T4 sequence (P16610 whole entry): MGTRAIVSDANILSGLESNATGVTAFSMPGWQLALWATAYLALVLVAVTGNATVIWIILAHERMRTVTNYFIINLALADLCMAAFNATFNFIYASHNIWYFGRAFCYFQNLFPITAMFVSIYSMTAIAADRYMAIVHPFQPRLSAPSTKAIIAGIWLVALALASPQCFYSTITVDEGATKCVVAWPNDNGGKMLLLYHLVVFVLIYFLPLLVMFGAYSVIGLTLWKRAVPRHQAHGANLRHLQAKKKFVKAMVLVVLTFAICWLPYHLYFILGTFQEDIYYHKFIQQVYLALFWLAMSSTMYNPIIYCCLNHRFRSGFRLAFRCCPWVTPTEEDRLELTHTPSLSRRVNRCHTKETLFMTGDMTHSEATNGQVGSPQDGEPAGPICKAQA

Mus musculus [6] = experiment: Tested for antinociceptive activity against mouse hotplate test for 60 min after oral administration of 40 mg/kg; type: functional
Procedure, shortened: (§2)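 Male CD1 mice (25-30 g) on a 55 ± 0.2 °C plate; forepaw-licking latency measured 60 min after oral 40 mg/kg given in water (soluble) or 0.2% hydroxypropylcellulose (insoluble); % increase of reaction time versus vehicle controls; groups of 12 animals; Dunnett t-test.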

Mus musculus [7] = experiment: Tested for antinociceptive activity against mouse hotplate test for 10 min after intravenous injection at 0.5 mg/kg
Substance-K receptor [8] = biological target: T3, Substance-K receptor; experiment: Tested for binding affinity against human NK-2 receptor
Substance-K receptor [9] = biological target: T4, Substance-K receptor; experiment: Tested for binding affinity against rat NK-2 receptor
Mus musculus [10] = experiment: Tested for antinociceptive activity against mouse hotplate test for 10 min after intravenous injection at 0.5 […] (P*<0.05); type: functional
Mus musculus [11] = experiment: Tested for antinociceptive activity against mouse hotplate test for 60 min after oral administration of 40 mg/kg (P*<0.05); type: functional; procedure, shortened: as §2
Rattus norvegicus [12] = organism: Rattus norvegicus; experiment: Tested for its ability to promote degranulation of rat peritoneal mast cells; type: functional, cell-based
Procedure, shortened: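 Peritoneal mast cells lavaged from male Sprague-Dawley rats (350-400 g), buffer pH 6.8, 2 × 10^4 cells/mL, preincubated 10 min at 37 °C, then exposed to compound (10^-7 to 10^-4 M, in water or DMSO) 10 min at 37 °C; iced, centrifuged; histamine in supernatant and pellet measured fluorimetrically with o-phthalaldehyde, as % of total.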

Mus musculus [13] = experiment: Tested for antinociceptive activity in hot plate test at 60 min after 40 mg/kg oral administration in mouse; insoluble; type: functional, organism-based; design: dose 40 mg/kg; conditions: at 40 mg/kg; procedure, shortened: as §2
Mus musculus [14] = experiment: Tested for antinociceptive activity in hot plate test at 10 min after 0.5 mg/kg intravenous administration in mouse; insoluble; type: functional, organism-based; design: dose 0.5 mg/kg; conditions: at 0.5 mg/kg
Substance-P receptor [15] = biological target: Substance-P receptor (Homo sapiens, UniProt P25103); experiment: Tested for binding affinity against human NK-1 receptor transfected on CHO cells using [125I]-Tyr] SP as radioligand; type: cell-based
Substance-P receptor (Homo sapiens, UniProt P25103), sequence (P25103 whole entry): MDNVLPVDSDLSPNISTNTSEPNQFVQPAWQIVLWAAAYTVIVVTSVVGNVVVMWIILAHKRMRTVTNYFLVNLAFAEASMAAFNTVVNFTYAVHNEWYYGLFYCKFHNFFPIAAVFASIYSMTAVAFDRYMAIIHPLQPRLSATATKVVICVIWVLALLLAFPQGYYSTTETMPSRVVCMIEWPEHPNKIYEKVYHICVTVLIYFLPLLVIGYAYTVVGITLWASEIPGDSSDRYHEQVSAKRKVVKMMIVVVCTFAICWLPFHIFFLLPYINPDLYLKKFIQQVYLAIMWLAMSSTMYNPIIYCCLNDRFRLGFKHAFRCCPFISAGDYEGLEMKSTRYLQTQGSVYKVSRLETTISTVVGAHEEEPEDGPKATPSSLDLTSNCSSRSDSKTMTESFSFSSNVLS

Substance-P receptor [16] = biological target: Substance-P receptor (Rattus norvegicus, UniProt P14600); experiment: Tested for the binding affinity against rat neurokinin-1 (NK-1) receptor transfected on CHO cells using [125I]-Tyr] SP as radioligand; type: cell-based
Substance-P receptor (Rattus norvegicus, UniProt P14600), sequence (P14600 whole entry): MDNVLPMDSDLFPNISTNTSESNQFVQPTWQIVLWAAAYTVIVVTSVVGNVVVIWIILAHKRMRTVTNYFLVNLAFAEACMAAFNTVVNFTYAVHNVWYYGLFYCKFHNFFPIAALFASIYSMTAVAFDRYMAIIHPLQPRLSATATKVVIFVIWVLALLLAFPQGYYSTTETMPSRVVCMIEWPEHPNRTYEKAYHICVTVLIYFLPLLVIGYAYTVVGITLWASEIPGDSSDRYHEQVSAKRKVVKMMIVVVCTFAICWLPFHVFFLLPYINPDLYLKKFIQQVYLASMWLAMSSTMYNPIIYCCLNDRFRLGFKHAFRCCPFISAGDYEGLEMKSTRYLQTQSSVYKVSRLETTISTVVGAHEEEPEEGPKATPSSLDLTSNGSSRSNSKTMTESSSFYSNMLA

Substance-K receptor [17] = biological target: T4, Substance-K receptor; experiment: Tested for the binding affinity against rat neurokinin-2 (NK-2) receptor transfected on CHO cells using [125I]-His] NKA as radioligand; type: cell-based
Rattus norvegicus [18] = organism: Rattus norvegicus; experiment: Binding affinity by displacement of tritiated substance P from its binding sites on membrane preparations from rat brain
Mus musculus [19] = organism: Mus musculus; experiment: Binding affinity by displacement of tritiated substance P from its binding sites on membrane preparations from mouse brain
[20] = biological target: Substance-P receptor (Oryctolagus cuniculus); experiment: Tested for antagonist activity against NK1 receptor in rabbit vena cava by using substance P (SP) as agonist; conditions: read-out: pA2 (converted); remark: listed apart in the source

solubility [1] [µg/mL]	Kb (Substance-K receptor [2]) [nM]	Kb (Neuromedin-K receptor) [nM]	Kb [3] [nM]	SMILES	other results
< 10	12600	1260	126	CN(Cc1ccccc1)C(=O)[C@H](Cc1ccccc1)NC(=O)[C@@H](Cc1cn(C(=O)OC(C)(C)C)c2ccccc12)NC(=O)C[C@@H]1NC(=O)[C@@H]2C3CCC(CC3)N2C1=O	
< 10	1260	1580	158	CN(Cc1ccccc1)C(=O)[C@H](Cc1ccccc1)NC(=O)[C@@H](Cc1cn(C(=O)OCc2ccccc2)c2ccccc12)NC(=O)C[C@@H]1NC(=O)[C@@H]2C3CCC(CC3)N2C1=O	
< 10	126	100	50.1	CC(=O)n1cc(C[C@@H](NC(=O)C[C@@H]2NC(=O)[C@@H]3C4CCC(CC4)N3C2=O)C(=O)N[C@@H](Cc2ccccc2)C(=O)N(C)Cc2ccccc2)c2ccccc21	
< 10	10000	7940		CN(Cc1ccccc1)C(=O)[C@H](Cc1ccccc1)NC(=O)[C@@H](Cc1cn(C)c2ccccc12)NC(=O)C[C@@H]1NC(=O)[C@@H]2C3CCC(CC3)N2C1=O	IC50 (Substance-K receptor [4]): 79 nM; IC50 (Substance-K receptor [5]): 489 nM; Increase (Mus musculus [6]): 10%; Increase (Mus musculus [7]): 17%
< 10	15800	158	100	COC(=O)n1cc(C[C@@H](NC(=O)C[C@@H]2NC(=O)[C@@H]3C4CCC(CC4)N3C2=O)C(=O)N[C@@H](Cc2ccccc2)C(=O)N(C)Cc2ccccc2)c2ccccc21	
	3980	1580		CC(=O)N[C@H](C(=O)N[C@H](Cc1cn(C=O)c2ccccc12)C(=O)N[C@@H](Cc1ccccc1)C(=O)N(C)Cc1ccccc1)C(C)O (some centres not stated)	Increase (Mus musculus [13]): Insoluble; IC50 (Substance-K receptor [4]): 99 nM; Increase (Mus musculus [14]): Insoluble; IC50 (Substance-P receptor [15]): 6 nM; IC50 (Substance-P receptor [16]): 3400 nM; IC50 (Substance-K receptor [17]): 824 nM; Ki (Rattus norvegicus [18]): 320 nM; Ki (Mus musculus [19]): 320 nM; Kb [20]: 79.4 nM

SMILES	solubility [1] [µg/mL]	Kb (Substance-K receptor [2]) [nM]	Kb (Neuromedin-K receptor) [nM]	Kb [3] [nM]	other results
CN(Cc1ccccc1)C(=O)[C@H](Cc1ccccc1)NC(=O)[C@@H](Cc1cn(C(=O)CCCCCCN)c2ccccc12)NC(=O)C[C@@H]1NC(=O)[C@@H]2C3CCC(CC3)N2C1=O	43000 (≈ 52700 µM)	20000	2000		IC50 (Substance-K receptor [8]): 45 nM; IC50 (Substance-K receptor [9]): 188 nM; Increase (Mus musculus [10]): 54%; Increase (Mus musculus [11]): 62%; IC50 (Rattus norvegicus [12]): 13000 nM
